RGS4 act = potentiators or activators of RGS4; HEK293 M3R/inducible RGS4, carbachol calcium flux Fluo4; stronger effect = lower value; B-score at 10 µM; hit rate 0.92% among 310,000; AID 463111;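 active means B-score of the integrated calcium signal more than 4 SD below the library mean, with starting fluorescence not abnormally high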;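 further: negative B-score means reduced calcium response which marks RGS4 activation or potentiation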
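Also added: carbachol at ECmax as muscarinic agonist stimulus; Assay system: HEK293 cells with stable M3R and inducible RGS4; Timing: overnight RGS4 induction, 30 min dye load 37 °C, 20 min compound RT; Measured by: Fluo4-AM (2 µM) calcium-flux fluorescence, kinetic read.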
MrgX1 PAM = human MrgX1 positive allosteric modulation, primary screen. Q96LB2. B-score at 10 µM. hit rate 0.63% among 310,000. MrgX1-HEK293, Fluo-4 calcium flux, FDSS; stronger effect = higher value;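 active means plate-corrected calcium response at least 3 library SD above typical, normal starting fluorescence, not activating the receptor alone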;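 further: compound read alongside a low EC10 to EC30 dose of BAM8-22 agonist; peak minus trough fluorescence over baseline measured at the second addition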
Target sequence (Q96LB2 whole entry, looked up): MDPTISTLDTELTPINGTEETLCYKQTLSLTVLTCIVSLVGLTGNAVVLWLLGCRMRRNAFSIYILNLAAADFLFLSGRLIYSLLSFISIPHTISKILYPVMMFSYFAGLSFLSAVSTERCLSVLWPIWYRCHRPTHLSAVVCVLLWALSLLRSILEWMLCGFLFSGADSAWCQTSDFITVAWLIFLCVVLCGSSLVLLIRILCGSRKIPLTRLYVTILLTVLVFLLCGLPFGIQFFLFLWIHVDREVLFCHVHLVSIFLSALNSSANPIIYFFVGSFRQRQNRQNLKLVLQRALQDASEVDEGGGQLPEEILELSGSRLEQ
RGS4 block = inhibitors of human RGS4. P49798. HEK293 M3R/RGS4 inducible, Fluo-4 calcium flux; stronger effect = higher value; triggered by carbachol at its EC20. B-score at 10 µM. hit rate 0.45% among 310,000;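 active means B-score, a plate-corrected calcium signal, over three deviations above library mean, with baseline fluorescence within five deviations of library mean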;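 further: RGS4 expression induced by doxycycline in cells with stable M3 receptor; B-score is computed from the integrated fluorescence ratio over baseline after carbachol; higher B-score means a larger calcium signal and so more RGS4 inhibition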
Target sequence (P49798 whole entry, looked up): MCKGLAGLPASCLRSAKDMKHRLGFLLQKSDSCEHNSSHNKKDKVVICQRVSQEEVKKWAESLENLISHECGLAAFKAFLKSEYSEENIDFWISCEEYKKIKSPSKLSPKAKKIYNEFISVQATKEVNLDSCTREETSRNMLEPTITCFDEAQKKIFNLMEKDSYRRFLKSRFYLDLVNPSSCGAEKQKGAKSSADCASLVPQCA
MrgX1 agonist = agonists of human MrgX1 receptor | Q96LB2 | MrgX1-HEK293 cells, Fluo-4 calcium fluorescence, agonist mode; stronger effect = higher value | B-score at 10 µM | hit rate 0.44% among 310,000 | AID 588627;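 active means calcium response B-score plate-corrected fluorescence ratio at least 3 library SD, with starting fluorescence B-score inside 5 SD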
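Test system: HEK293 cells stably expressing human MrgX1 receptor; amount: 15,000 cells per well; doses: compound delivered in addition one of three; times: overnight plating before 1 h dye loading; detection: Fluo-4 NW calcium-flux fluorescence, kinetic read; read-out basis: B-scored fluorescence response ratio; controls: positive and negative controls per plate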
MrgX1 antagonist = human MrgX1 receptor antagonism, primary screen; Q96LB2; MRGX1-HEK293 calcium flux, Fluo-4, BAM8-22 antagonism; stronger effect = lower value; B-score at 10 µM; hit rate 1.3% among 310,000;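 active means calcium-response B-score plate-corrected more than 3 library SD below zero, starting fluorescence within 5 deviations, no agonist response on first addition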;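 further: peak minus trough fluorescence over baseline after final BAM8-22 challenge near maximal dose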
RGS4 block valid = RGS4 inhibitor validation; AID 492999; calcium response, % at 10 µM; hit rate 65% among 1,700; HEK293 M3R/RGS4, carbachol calcium Fluo-4 fluorescence; carbachol added at its EC20; 0 = buffer wells, 100 = carbachol control; shares compounds with RGS4 block;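 active means duplicate-averaged calcium response above the buffer-only control mean plus 5 SD of those controls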;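 further: integrated fluorescence ratio F max minus min over baseline F0; higher response in RGS4-induced cells means RGS4 inhibition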
RGS4 uninduced = non-induced cell nonspecific activity of RGS4 inhibitors. activity (percent), % at 10 µM. shares compounds with RGS4 block. HEK293 M3R non-induced, carbachol calcium Fluo-4; submaximal (EC20) carbachol stimulus; buffer wells 0%, carbachol control wells 100%. hit rate 20% among 1,900; call rule not given here;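 further: RGS4 induction absent so cells express M3R without RGS4; higher means more calcium signal and flags a non-specific hit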
RGS4 inh ctr2 = second counter-screen for RGS4 inhibitors: non-induced cells without carbachol; AID 493001; HEK293 M3R/RGS4 non-induced, Fluo-4 calcium, no carbachol; normalised: buffer wells 0%, carbachol wells 100%; shares compounds with RGS4 block; hit rate 22% among 1,900; calcium response (agonist-mode artifact), % at 10 µM;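 active means duplicate-averaged calcium rise in uninduced cells above buffer wells' mean plus 5 SD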
The depositor's hits bear a star. Compounds with a hit are over-represented: about 3.5% of the library has one in this group of screens.

For Cc1ccc(Cl)cc1N1CCN(S(=O)(=O)c2ccc3c(c2)NC(=O)C(C)C(=O)N3)CC1 (stereo not given) the results were RGS4 act inactive, MrgX1 PAM inactive, RGS4 block inactive, MrgX1 agonist inactive and MrgX1 antagonist inactive.
`Cc1cc(-n2c(C)c3c(C)nnc(C)c3c2C)ccc1N` gave RGS4 act inactive, MrgX1 PAM inactive, RGS4 block inactive, MrgX1 agonist inactive and MrgX1 antagonist inactive.
`CC(C)(C)OC(=O)N1CCC(c2cc(-c3cccs3)n[nH]2)CC1` gave RGS4 act inactive, MrgX1 PAM inactive, RGS4 block 5*, MrgX1 agonist inactive, MrgX1 antagonist inactive, RGS4 block valid 17%*, RGS4 uninduced inactive and RGS4 inh ctr2 inactive.
Screening COc1ccc(-c2csc(NC(=O)CSc3nc4ccccc4c(=O)[nH]3)n2)cc1 returned RGS4 act inactive, MrgX1 PAM inactive, RGS4 block inactive, MrgX1 agonist inactive and MrgX1 antagonist inactive.
Cc1ccc(-c2cc(-c3ccc(F)cc3)c(C#N)c(N)n2)o1 was read as RGS4 act inactive, MrgX1 PAM inactive, RGS4 block inactive, MrgX1 agonist 27*, MrgX1 antagonist inactive, RGS4 block valid inactive, RGS4 uninduced inactive and RGS4 inh ctr2 inactive.
`C=CCNC(=O)c1onc(CSc2ccc(F)cc2)c1C(=O)NCCOC` gave RGS4 act inactive, MrgX1 PAM inactive, RGS4 block inactive, MrgX1 agonist inactive and MrgX1 antagonist inactive.
`CCOC(=O)N1CCc2c(sc3c2c(=O)n(Cc2ccccc2)c(=O)n3Cc2cccc(C)c2)C1` gave RGS4 act inactive, MrgX1 PAM inactive, RGS4 block 6.8*, MrgX1 agonist inactive, MrgX1 antagonist inactive, RGS4 block valid 32%*, RGS4 uninduced 38%* and RGS4 inh ctr2 inactive.
For COc1cc(C(=O)/C=C/c2cccnc2)ccc1O the results were RGS4 act inactive, MrgX1 PAM inactive, RGS4 block 11*, MrgX1 agonist inactive, MrgX1 antagonist inactive, RGS4 block valid 36%*, RGS4 uninduced 46%* and RGS4 inh ctr2 inactive.
Screening CC(=O)NC1C(=O)N=C(SCC(=O)Nc2ccc(C(F)(F)F)cc2Cl)NC1=O (stereo not given) returned RGS4 act inactive, MrgX1 PAM inactive, RGS4 block inactive, MrgX1 agonist inactive and MrgX1 antagonist inactive.
Screening O=S(=O)(c1ccc2ccccc2c1)N(CC1CO1)c1ccccc1 (stereo not given) returned RGS4 act inactive, MrgX1 PAM inactive, RGS4 block inactive, MrgX1 agonist inactive and MrgX1 antagonist inactive.
Screening Cc1cccc(NC(=S)NNC(=O)c2csc3c2CCC(C)C3)c1 (stereo not given) returned RGS4 act inactive, MrgX1 PAM inactive, RGS4 block 6.1*, MrgX1 agonist inactive, MrgX1 antagonist inactive, RGS4 block valid 16%*, RGS4 uninduced inactive and RGS4 inh ctr2 inactive.
For COc1ccc(NS(=O)(=O)c2cccs2)cc1S(=O)(=O)N1CCOCC1 the results were RGS4 act inactive, MrgX1 PAM inactive, RGS4 block inactive, MrgX1 agonist inactive and MrgX1 antagonist inactive.
`CC1=NN(c2cccc(C(=O)O)c2)C(=O)/C1=C\C=C/c1ccccc1` gave RGS4 act inactive, RGS4 block 34*, RGS4 block valid 80%*, RGS4 uninduced 59%* and RGS4 inh ctr2 inactive.
O=C(NCc1nnc(SCC(=O)N2CCCCC2)o1)c1c(F)cccc1Cl was read as RGS4 act inactive, MrgX1 PAM inactive, RGS4 block inactive, MrgX1 agonist inactive and MrgX1 antagonist inactive.

Compound activity deposited in PubChem BioAssay by Johns Hopkins Ion Channel Center.
